Activity calls are given as the source filed them. The rule behind the calls is not given here. Numbered stars: 1 amine (or outer) side, 2 acyl side, 3 side chain; on linkers, the order of the positions; unused ones are H or OH. Square brackets hold non-standard residues; d marks the D form. Peptide text beside a SMILES is read from it. X1 = CC1(C)SC[C@@H](C(=O)[*:2])N1[*:1]; Tle = CC(C)(C)[C@H](N)C(=O)O

The nature of series [1]: Binding affinity to GST-calcineurin fusion protein substrate docking site (unknown origin) expressed in Escherichia coli BL21 cells by fluorescence anisotropy assay. More on the design: species or system Homo sapiens. In short, it runs like this: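 GST–CN fusion expressed in E. coli BL21, glutathione-Sepharose purified. FA read at ex 485/em 525 nm; KD from fitting FA versus CN concentration with correction for fluorophore–protein interaction.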

The next series is filed under the species Homo sapiens. Kind of series: (§1) Inhibition of FITC-labelled […] binding to calcineurin (unknown origin) by modified fluorescence anisotropy assay.
A short description of series [2]: as §1. Further details: species or system Homo sapiens.
The nature of series [3]: Half life in 25% human serum at 37 degC. Type of series: ADME. In short, it runs like this:
(§2)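 Peptides were incubated in diluted human serum (25%) at 37 °C for up to 6 h. The amount of intact peptide remaining was monitored over time by HPLC.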

In series [4] the test system is Serum. The series can be described thus: Drug metabolism in 25% human serum at 37 degC at 6 hrs. Type of series: ADME, cell-free. In short, it runs like this: as §2
The subject of the next series is HeLa. The series can be described thus: Inhibition of calcineurin in human HeLa cells assessed as blocked of GFP-NFAT translocation at 500 nM prior to ionomycin treatment by fluorescence based confocal microscopy in presence of ionomycin. Type of series: cell-based. In short, it runs like this:
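HeLa cells stably expressing GFP–NFAT1 pretreated with R11-conjugated peptide (500 nM), then stimulated with ionomycin. Time-lapse live-cell confocal imaging; increase in nuclear fluorescence after 10 min ionomycin compared with inhibitor-free control (100%). Mean ± SD from at least 30 cells; two-tailed t test.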

Series [5] deals with Growth factor receptor-bound protein 2 (Homo sapiens) (UniProt P62993). Kind of series: Binding affinity to SH2 domain of Grb2 (unknown origin).
Chain of Growth factor receptor-bound protein 2 (Homo sapiens) (P62993 whole entry, looked up, the tested form may be a part): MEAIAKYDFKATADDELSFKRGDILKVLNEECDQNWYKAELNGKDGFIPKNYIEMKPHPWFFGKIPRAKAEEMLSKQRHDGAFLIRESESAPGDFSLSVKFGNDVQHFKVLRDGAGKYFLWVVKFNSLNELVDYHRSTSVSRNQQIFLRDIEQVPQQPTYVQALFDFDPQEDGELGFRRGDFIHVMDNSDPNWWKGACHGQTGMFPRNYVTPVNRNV
In series [6] the test system is Serum. Kind of series: Drug metabolism in 25% human serum assessed as compound remaining at 37 degC. Type of series: ADME, cell-free. Summed up: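 Peptide incubated in human serum diluted to 25% at 37 °C; remaining intact peptide quantified by HPLC over time up to 6 h.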
Series [7] has as its target Tyrosine-protein phosphatase non-receptor type 6 (Homo sapiens, UniProt P29350). Kind of series: Binding affinity to SHP1 (unknown origin).
The target of the next series is Albumin (Bos taurus, UniProt P02769). Kind of series: Binding affinity to bovine serum albumin. Type of series: ADME. Particulars: cattle, isolated protein.
Chain of Albumin (P02769 whole entry): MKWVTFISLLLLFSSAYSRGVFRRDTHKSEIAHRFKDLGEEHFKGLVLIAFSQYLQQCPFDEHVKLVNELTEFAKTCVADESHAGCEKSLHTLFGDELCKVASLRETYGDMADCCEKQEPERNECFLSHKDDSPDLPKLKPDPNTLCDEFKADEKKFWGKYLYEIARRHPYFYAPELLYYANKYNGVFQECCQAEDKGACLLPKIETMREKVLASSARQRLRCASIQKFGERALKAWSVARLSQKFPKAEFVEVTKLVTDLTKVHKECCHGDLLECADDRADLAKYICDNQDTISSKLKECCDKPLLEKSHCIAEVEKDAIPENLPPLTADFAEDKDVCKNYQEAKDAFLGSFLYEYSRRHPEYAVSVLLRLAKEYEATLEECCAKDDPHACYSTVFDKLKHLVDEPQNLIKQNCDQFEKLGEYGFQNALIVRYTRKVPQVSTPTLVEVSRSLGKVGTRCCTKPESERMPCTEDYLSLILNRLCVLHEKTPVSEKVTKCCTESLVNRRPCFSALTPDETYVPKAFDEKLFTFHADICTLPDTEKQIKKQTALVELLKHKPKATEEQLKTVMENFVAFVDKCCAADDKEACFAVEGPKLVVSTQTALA
Series [8] concerns GTPase KRas (Homo sapiens), P01116 [G12V]. Kind of series: Binding affinity to K-Ras G12V mutant (unknown origin).
Chain of GTPase KRas (Homo sapiens), P01116 [G12V] (P01116 whole entry G12V): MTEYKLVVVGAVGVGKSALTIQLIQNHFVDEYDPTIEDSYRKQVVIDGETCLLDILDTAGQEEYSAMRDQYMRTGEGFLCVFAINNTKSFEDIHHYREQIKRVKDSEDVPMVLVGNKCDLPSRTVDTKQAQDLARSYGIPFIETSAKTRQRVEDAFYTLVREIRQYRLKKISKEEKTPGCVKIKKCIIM
The target of series [9] is T1, Tyrosine-protein phosphatase non-receptor type 1 (Homo sapiens, UniProt P18031).
T1 sequence (P18031 whole entry): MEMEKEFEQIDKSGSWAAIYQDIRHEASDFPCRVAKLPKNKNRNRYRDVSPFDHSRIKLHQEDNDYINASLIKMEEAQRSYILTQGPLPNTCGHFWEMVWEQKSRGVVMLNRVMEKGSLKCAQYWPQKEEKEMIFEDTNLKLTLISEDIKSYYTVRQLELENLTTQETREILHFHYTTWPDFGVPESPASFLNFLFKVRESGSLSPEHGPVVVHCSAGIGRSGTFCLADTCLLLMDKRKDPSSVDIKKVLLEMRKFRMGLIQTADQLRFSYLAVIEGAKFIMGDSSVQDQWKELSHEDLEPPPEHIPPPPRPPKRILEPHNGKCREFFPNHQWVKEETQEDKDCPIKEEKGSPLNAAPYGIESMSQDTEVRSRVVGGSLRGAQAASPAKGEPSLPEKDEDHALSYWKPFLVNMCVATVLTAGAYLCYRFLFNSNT
The series can be described thus: Binding affinity to PTP1B (unknown origin).

Chain of Tyrosine-protein phosphatase non-receptor type 6 (P29350 whole entry): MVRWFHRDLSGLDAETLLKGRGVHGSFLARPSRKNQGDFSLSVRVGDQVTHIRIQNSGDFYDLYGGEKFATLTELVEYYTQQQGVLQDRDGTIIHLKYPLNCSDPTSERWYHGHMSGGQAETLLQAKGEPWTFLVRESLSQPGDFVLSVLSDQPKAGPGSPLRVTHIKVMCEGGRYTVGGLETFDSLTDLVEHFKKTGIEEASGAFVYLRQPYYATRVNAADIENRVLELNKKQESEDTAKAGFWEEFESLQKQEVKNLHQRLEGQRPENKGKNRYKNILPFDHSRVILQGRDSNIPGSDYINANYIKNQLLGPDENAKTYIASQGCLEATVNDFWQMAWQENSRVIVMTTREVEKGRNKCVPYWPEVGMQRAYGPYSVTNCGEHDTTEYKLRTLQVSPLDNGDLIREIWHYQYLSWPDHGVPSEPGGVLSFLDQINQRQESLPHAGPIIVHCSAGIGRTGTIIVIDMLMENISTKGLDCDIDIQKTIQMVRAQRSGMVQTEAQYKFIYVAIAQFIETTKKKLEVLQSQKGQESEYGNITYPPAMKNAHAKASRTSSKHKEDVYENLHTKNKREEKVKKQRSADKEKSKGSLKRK

Consider `CC[C@H](C)[C@H](NC(=O)[C@@H](NC(=O)[C@@H]1CCCN1C(=O)[C@H](Cc1cnc[nH]1)NC(=O)[C@@H]1CCCN1C(=O)CN)C(C)C)C(=O)N[C@H](C(=O)N[C@H](C(=O)N[C@H](C(=O)NCC(=O)N1CCC[C@H]1C(=O)N[C@@H](Cc1cnc[nH]1)C(=O)N[C@@H](CCC(=O)O)C(=O)N[C@@H](CCC(=O)O)C(=O)O)C(C)O)[C@@H](C)CC)C(C)C` (stereo not given in full), for which, in series [1], the Kd worked out at 477 nM. Besides, the inhibition result in the series filed under Homo sapiens is “Dose-dependent effect”. Further, the half-inhibitory concentration (IC50) in [2] was 4100 nM. This compound showed a half-life in series [3] of 1 h. Further, the Stability result in the series on Serum [4] is “Unstable”.

`CCCOC(=O)CNC(=O)[C@H](CCC(=O)O)NC(=O)[C@H](CCC(=O)O)NC(=O)[C@H](Cc1cnc[nH]1)NC(=O)[C@@H]1CSC(C)(C)N1C(=O)CNC(=O)[C@@H](NC(=O)[C@@H](NC(=O)[C@@H](NC(=O)[C@@H](NC(=O)[C@@H](NC(=O)[C@@H]1CCCN1C(=O)[C@H](Cc1cnc[nH]1)NC(=O)[C@@H]1CCCN1C(=O)CNC(=O)CCSSC[C@H](NC(=O)[C@H](CCCNC(=N)N)NC(=O)[C@H](CCCNC(=N)N)NC(=O)[C@H](CCCNC(=N)N)NC(=O)[C@H](CCCNC(=N)N)NC(=O)[C@H](CCCNC(=N)N)NC(=O)[C@H](CCCNC(=N)N)NC(=O)[C@H](CCCNC(=N)N)NC(=O)[C@H](CCCNC(=N)N)NC(=O)[C@H](CCCNC(=N)N)NC(=O)[C@H](CCCNC(=N)N)NC(=O)[C@H](CCCNC(=N)N)NC(C)=O)C(N)=O)C(C)(C)C)[C@@H](C)CC)C(C)(C)C)[C@@H](C)CC)[C@@H](C)O`: the inhibition in the series on HeLa came to 95%.

As to `CC[C@H](C)[C@H](NC(=O)[C@@H](NC(=O)[C@@H](NC(=O)[C@@H](NC(=O)[C@@H]1CCCN1C(=O)[C@H](Cc1cnc[nH]1)NC(=O)[C@@H]1CCCN1C(=O)CN)C(C)(C)C)[C@@H](C)CC)C(C)(C)C)C(=O)N[C@H](C(=O)NCC(=O)N1CCC[C@H]1C(=O)N[C@@H](Cc1cnc[nH]1)C(=O)N[C@@H](CCC(=O)O)C(=O)N[C@@H](CCC(=O)O)C(=O)O)[C@@H](C)O` (H-GPHP[Tle]I[Tle]ITGPHEE-OH), in series [1], the dissociation constant Kd was determined as 43 nM. Moreover, in the series listed under Homo sapiens, the inhibition result is “Dose-dependent effect”. Further, in series [2], the IC50 was determined as 280 nM.

As for `CC[C@H](C)[C@H](NC(=O)[C@@H](NC(=O)[C@@H](NC(=O)[C@@H](NC(=O)[C@@H]1CCCN1C(=O)[C@H](Cc1cnc[nH]1)NC(=O)[C@@H]1CCCN1C(=O)CN)C(C)(C)C)[C@@H](C)CC)C(C)(C)C)C(=O)N[C@H](C(=O)NCC(=O)N1[C@H](C(=O)N[C@@H](Cc2cnc[nH]2)C(=O)N[C@@H](CCC(=O)O)C(=O)N[C@@H](CCC(=O)O)C(=O)O)CSC1(C)C)[C@@H](C)O` (H-GPHP[Tle]I[Tle]ITG[X1]HEE-OH), the outcome in series [5] and in series [8] was inactive. The Stability in the series on Serum [6] is recorded as 60%. Also, the figures for the equilibrium dissociation constant (Kd) in [1], in series [7] and in series [9] were 2.6 nM, above 15000 nM and 9000 nM, respectively. In addition, the inhibition entry in the series listed under Homo sapiens is “Dose-dependent effect”; in the series with HeLa, 95%. Also, in [2], the IC50 worked out at 110 nM. For the same compound, the Activity result on Albumin is given as “Not Active”.

H-GPHAVAVAAGPHEE-OH: the Kd in [1] is above 200000 nM.

Source of the values: ChEMBL document CHEMBL3351816, “Structure-based optimization of a peptidyl inhibitor against calcineurin-nuclear factor of activated T cell (NFAT) interaction” (J Med Chem, 2014).
